Data from ChEMBL document CHEMBL4014310, “Selective IKur Inhibitors for the Potential Treatment of Atrial Fibrillation: Optimization of the Phenyl Quinazoline Series Leading to Clinical Candidate 5-[5-Phenyl-4-(pyridin-2-ylmethylamino)quinazolin-2-yl]pyridine-3-sulfonamide” (J Med Chem, 2017).

Assays:
[1] = target: T1, Potassium voltage-gated channel subfamily A member 5 (Homo sapiens, UniProt P22460); conditions: at 0.3 µM
[2] = Protein binding in rat plasma; type: ADME, cell-free; conditions: read-out: PPB
[3] = Protein binding in human plasma; type: ADME, cell-free; conditions: read-out: PPB
[4] = Ratio of drug level in Sprague-Dawley rat brain to plasma at 3 mg/kg, iv administered as 10 mins infusion by LC-MS/MS analysis; type: ADME, organism-based; conditions: brain and plasma, read-out: BPR
[5] = Solubility of the compound in ethanol/propylene glycol/PEG-400; type: physicochemical
[6] = target: T2, Voltage-gated inwardly rectifying potassium channel KCNH2 (Homo sapiens, UniProt Q12809); assay: Inhibition of human ERG expressed in HEK293 cells by patch clamp method; type: cell-based
T2 sequence (Q12809 whole entry): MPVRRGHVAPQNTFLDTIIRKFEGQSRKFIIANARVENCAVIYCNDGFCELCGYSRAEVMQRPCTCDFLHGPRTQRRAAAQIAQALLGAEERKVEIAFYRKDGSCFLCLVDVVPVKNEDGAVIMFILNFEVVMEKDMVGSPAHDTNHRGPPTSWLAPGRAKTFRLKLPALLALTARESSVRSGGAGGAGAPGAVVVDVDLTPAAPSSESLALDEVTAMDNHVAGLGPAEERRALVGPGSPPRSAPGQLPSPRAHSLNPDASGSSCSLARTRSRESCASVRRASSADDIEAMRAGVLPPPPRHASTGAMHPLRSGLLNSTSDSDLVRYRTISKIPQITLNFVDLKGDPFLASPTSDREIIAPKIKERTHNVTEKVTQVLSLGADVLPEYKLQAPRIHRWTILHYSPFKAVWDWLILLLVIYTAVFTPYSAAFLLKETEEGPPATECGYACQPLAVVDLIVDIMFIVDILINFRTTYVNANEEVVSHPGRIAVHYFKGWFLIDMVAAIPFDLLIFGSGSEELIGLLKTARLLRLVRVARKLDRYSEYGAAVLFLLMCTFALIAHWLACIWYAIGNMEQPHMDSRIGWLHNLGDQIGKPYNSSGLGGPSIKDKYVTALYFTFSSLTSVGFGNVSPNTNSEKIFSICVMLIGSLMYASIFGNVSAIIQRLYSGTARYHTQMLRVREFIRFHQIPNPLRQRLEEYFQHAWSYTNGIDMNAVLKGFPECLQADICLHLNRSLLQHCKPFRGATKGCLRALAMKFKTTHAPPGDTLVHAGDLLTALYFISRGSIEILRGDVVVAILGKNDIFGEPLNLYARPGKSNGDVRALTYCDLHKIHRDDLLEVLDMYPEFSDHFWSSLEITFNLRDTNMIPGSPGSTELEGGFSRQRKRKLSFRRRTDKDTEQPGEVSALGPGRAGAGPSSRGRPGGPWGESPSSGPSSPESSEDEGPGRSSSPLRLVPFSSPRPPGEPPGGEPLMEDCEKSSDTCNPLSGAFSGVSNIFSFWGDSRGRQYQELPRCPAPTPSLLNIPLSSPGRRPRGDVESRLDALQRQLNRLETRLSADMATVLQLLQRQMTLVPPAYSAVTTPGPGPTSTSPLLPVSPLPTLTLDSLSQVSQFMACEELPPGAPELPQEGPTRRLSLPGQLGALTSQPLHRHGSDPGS

[7] = target: T1, Potassium voltage-gated channel subfamily A member 5; assay: Inhibition of recombinant human Kv1.5 expressed in mouse L929 cells by patch clamp assay; type: cell-based
Outline: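 Whole-cell patch clamp of IKur current in mouse L-929 cells transfected with human KV1.5 and stably expressing the channel.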

[8] = target: T2, Voltage-gated inwardly rectifying potassium channel KCNH2; assay: Inhibition of human ERG expressed in HEK293 cells by flux assay
[9] = Stability in human liver microsomes assessed as compound remaining in presence of NADPH after 10 mins; type: ADME, microsome; conditions: read-out: Stability
hERG (KCNH2) [10] = target: T3, hERG (KCNH2) (Homo sapiens, UniProt Q12809); assay: Inhibition of human ERG expressed in HEK293 cells at 10 uM by patch clamp method relative to control; type: cell-based; conditions: HEK293 cells expressing human ERG
T3 sequence (Q12809 whole entry): as above

Plasma = assay: Drug uptake in monkey famotidine model plasma; type: ADME, cell-free, Macaca mulatta; conditions: rhesus monkey
[11] = Solubility of the compound in pH 1 to 8 solution using crystalline form; type: physicochemical
[12] = Prodrug conversion in monkey famotidine model assessed as 5-[5-phenyl-4-(pyridin-2-ylmethylamino)-quinazolin-2-yl]pyridine-3-sulfonamide formation in intestinal brush border; type: ADME, Macaca mulatta; conditions: rhesus monkey, in vivo
hERG (KCNH2) [13] = target: T3, hERG (KCNH2); assay: Inhibition of human ERG expressed in HEK293 cells at 1 uM by patch clamp method relative to control; type: cell-based; conditions: HEK293 cells expressing human ERG

T1 sequence (P22460 whole entry): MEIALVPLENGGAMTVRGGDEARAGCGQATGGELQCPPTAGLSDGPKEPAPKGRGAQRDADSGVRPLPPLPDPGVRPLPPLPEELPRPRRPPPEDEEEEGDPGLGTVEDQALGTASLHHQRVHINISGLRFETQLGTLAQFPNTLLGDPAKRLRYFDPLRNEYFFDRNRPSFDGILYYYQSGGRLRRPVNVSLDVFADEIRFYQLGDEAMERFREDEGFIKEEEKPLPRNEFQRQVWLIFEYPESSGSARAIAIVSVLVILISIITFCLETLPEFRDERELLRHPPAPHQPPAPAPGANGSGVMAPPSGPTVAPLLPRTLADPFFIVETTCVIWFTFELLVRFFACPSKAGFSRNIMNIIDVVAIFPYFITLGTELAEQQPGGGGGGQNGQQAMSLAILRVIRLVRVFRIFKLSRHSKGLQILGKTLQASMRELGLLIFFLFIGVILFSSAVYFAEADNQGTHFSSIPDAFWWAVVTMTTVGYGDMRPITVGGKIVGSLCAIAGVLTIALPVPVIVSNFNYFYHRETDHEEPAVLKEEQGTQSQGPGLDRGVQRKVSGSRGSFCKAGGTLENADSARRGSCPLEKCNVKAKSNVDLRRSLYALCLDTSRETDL

| Structure (SMILES) | inhibition [1] [%] | fraction unbound [2] | fraction unbound [3] | Kp at 10 min [4] | further results |
| --- | --- | --- | --- | --- | --- |
| NS(=O)(=O)Nc1cncc(-c2nc(NCc3ccccn3)c3c(-c4ccccc4)cccc3n2)c1 | 99 | < 0.005 | < 0.005 | 0.04 | solubility [5]: Insoluble; IC50 [6]: 800 nM |
| NS(=O)(=O)c1ccc(CCNc2nc(-c3cncnc3)nc3cccc(-c4ccccc4)c23)cc1 | 15 | – | – | – | IC50 [8]: 5600 nM |
| O=S(=O)(c1cccc(Nc2nc(-c3cncnc3)nc3cccc(-c4ccccc4)c23)c1)N1CCOCC1 | – | < 0.005 | < 0.005 | 2.4 | IC50 [7]: 80 nM |
| CN(C)c1ccc(-c2cccc3nc(-c4cncnc4)nc(NCc4ccccn4)c23)cc1 | – | – | – | – | IC50 [8]: > 80000 nM; remaining at 10 min [9]: < 3%; IC50 [7]: 330 nM |
| NC(=O)c1ccc(-c2cccc3nc(-c4cncnc4)nc(NCc4ccccn4)c23)cc1 | – | < 0.01 | < 0.01 | 0.2 | IC50 [6]: 1300 nM |
| O=P(O)(O)NS(=O)(=O)c1cncc(-c2nc(NCc3ccccn3)c3c(-c4ccccc4)cccc3n2)c1 | – | – | – | – | Drug uptake (Plasma): Not Active; solubility [11]: Soluble; Drug metabolism [12]: Metabolite_Detected |
| O=S(=O)(c1cccc(Nc2nc(Cl)nc3cccc(-c4ccccc4)c23)c1)N1CCOCC1 | – | – | – | 3 | IC50 [7]: 210 nM |
| c1ccc(CNc2nc(-c3cncnc3)nc3cccc(-c4cccc(N5CCOCC5)c4)c23)nc1 | 50 | – | – | 0.3 | – |
| O=C(NCC(F)(F)F)c1ccc(-c2cccc3nc(-c4cncnc4)nc(NCc4ccccn4)c23)cc1 | 2 | < 0.005 | < 0.005 | 0.3 | IC50 [6]: 4900 nM |
| NS(=O)(=O)c1ccc(CCNc2nc(Cl)nc3cccc(-c4ccccc4)c23)cc1 | 73 | – | – | 0.6 | remaining at 10 min [9]: 68% |

Further lines, with some results ahead:

| inhibition [1] [%] | fraction unbound [2] | fraction unbound [3] | Kp at 10 min [4] | Structure (SMILES) | further results |
| --- | --- | --- | --- | --- | --- |
| 92 | < 0.005 | < 0.005 | 0.4 | NS(=O)(=O)c1ccc(-c2nc(NCc3ccccn3)c3c(-c4ccccc4)cccc3n2)cn1 | – |
| – | < 0.005 | < 0.005 | 0.08 | CC(=O)Nc1cncc(-c2nc(NCc3ccccn3)c3c(-c4ccccc4)cccc3n2)c1 | IC50 [6]: 2000 nM; IC50 [7]: 100 nM |
| 64 | – | – | 3 | N#Cc1ncc(-c2nc(NCc3ccccn3)c3c(-c4ccccc4)cccc3n2)cn1 | – |
| 80 | < 0.005 | < 0.005 | 2 | CC(=O)Nc1ccc(-c2nc(NCc3ccccn3)c3c(-c4ccccc4)cccc3n2)cn1 | – |
| 87 | < 0.005 | < 0.005 | 0.07 | CS(=O)(=O)Nc1cncc(-c2nc(NCc3ccccn3)c3c(-c4ccccc4)cccc3n2)c1 | inhibition at 10 µM (hERG (KCNH2) [10]): 94% |
| 95 | < 0.005 | < 0.005 | 3 | Nc1ncc(-c2nc(NCc3ccccn3)c3c(-c4ccccc4)cccc3n2)cn1 | IC50 [6]: 80000 nM |
| – | – | – | 1 | O=c1ccc(-c2nc(NCc3ccccn3)c3c(-c4ccccc4)cccc3n2)c[nH]1 | IC50 [6]: 500 nM |
| – | – | – | 2.8 | c1ccc(-c2cccc3nc(-c4cncnc4)nc(NCc4ccccn4)c23)cc1 | – |
| 89 | < 0.005 | < 0.005 | 0.3 | NC(=O)c1cncc(-c2nc(NCc3ccccn3)c3c(-c4ccccc4)cccc3n2)c1 | inhibition at 1 µM (hERG (KCNH2) [13]): 26% |
| 91 | < 0.005 | < 0.005 | 0.04 | NC(=O)Nc1cncc(-c2nc(NCc3ccccn3)c3c(-c4ccccc4)cccc3n2)c1 | solubility [5]: Insoluble |
| – | < 0.01 | < 0.01 | 3 | NC(=O)c1ccc(-c2nc(NCc3ccccn3)c3c(-c4ccccc4)cccc3n2)cn1 | IC50 [6]: 4600 nM; IC50 [7]: 100 nM |
| – | – | – | 2.5 | COc1ncc(-c2nc(NCc3ccccn3)c3c(-c4ccccc4)cccc3n2)cn1 | – |
| 79 | < 0.005 | < 0.005 | 1 | NC(=O)Nc1ccc(-c2nc(NCc3ccccn3)c3c(-c4ccccc4)cccc3n2)cn1 | – |
| 48 | – | – | – | NS(=O)(=O)c1ccncc1-c1nc(NCc2ccccn2)c2c(-c3ccccc3)cccc2n1 | – |
| 87 | – | – | – | NS(=O)(=O)c1cccc(-c2nc(NCc3ccccn3)c3c(-c4ccccc4)cccc3n2)n1 | – |
